Assay results from ChEMBL document CHEMBL1130208, “(1 alpha, 2 beta, 3 beta, 4 alpha)-1,2-bis[N-propyl-N-(4-phenoxybenzyl) amino]carbonyl]cyclobutane-3,4-dicarboxylic acid (A-87049): a novel potent squalene synthase inhibitor” (J Med Chem, 1997).

Columns and labels:
[1] = target: T1, Squalene synthase (Rattus norvegicus, UniProt Q02769); assay: In vitro inhibitory activity against Squalene Synthase
T1 sequence (Q02769 whole entry): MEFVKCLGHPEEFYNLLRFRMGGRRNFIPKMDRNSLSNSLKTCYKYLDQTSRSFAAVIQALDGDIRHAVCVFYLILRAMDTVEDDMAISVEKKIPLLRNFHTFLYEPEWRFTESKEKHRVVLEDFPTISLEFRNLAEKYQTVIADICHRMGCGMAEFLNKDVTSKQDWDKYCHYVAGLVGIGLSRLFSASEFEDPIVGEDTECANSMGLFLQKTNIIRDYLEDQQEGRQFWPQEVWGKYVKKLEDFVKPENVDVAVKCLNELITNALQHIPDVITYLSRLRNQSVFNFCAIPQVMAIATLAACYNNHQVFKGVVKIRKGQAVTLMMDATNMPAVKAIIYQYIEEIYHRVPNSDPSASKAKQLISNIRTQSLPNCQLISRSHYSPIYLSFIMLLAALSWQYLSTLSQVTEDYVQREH
Summary of the method: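 Squalene synthase inhibition measured in a rat liver microsomal enzyme assay.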

[2] = tested on: Monkey; assay: In vivo percent change of HDL cholesterol in monkeys at 20 mg/kg/day for 5 days dose; type: functional, Cercopithecidae
Summary of the method: (§1)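 Cynomolgus monkeys (n = 4) were given 20 mg/kg po daily for 5 days, and controls received vehicle with 0.2% methocel. Animals were fasted overnight before the last dose and bled from the femoral vein 2 h after dosing on day 5, before feeding. Plasma lipids are expressed as % change from pretreatment, with one-sample t-tests.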

[3] = tested on: Monkey; assay: In vivo percent change of LDL cholesterol in monkeys at 20 mg/kg/day for 5 days dose; type: functional, Cercopithecidae; summary of the method: as §1
[4] = tested on: Monkey; assay: In vivo percent change of total cholesterol in monkeys at 20 mg/kg/day for 5 days dose; type: functional, Cercopithecidae; summary of the method: as §1
[5] = tested on: Monkey; assay: In vivo percent change of total cholesterol in monkeys at 20 mg/kg/day for 5 days dose c; type: functional, Cercopithecidae; summary of the method: as §1

Compound	IC50 [1]	Change [2]	Change [3]	Change [4]	Change [5]
CC[C@H](C)C(=O)O[C@H]1C[C@@H](C)C=C2C=C[C@H](C)[C@H](CC[C@@H]3C[C@@H](O)CC(=O)O3)[C@H]21 [LOVASTATIN]		-12%	-21%	-19%	
CCCN(Cc1ccc(Oc2ccccc2)cc1)C(=O)[C@@H]1[C@H](C(=O)O)[C@@H](C(=O)O)[C@H]1C(=O)N(CCC)Cc1ccc(Oc2ccccc2)cc1		-4%	-36%		-12%
CN(Cc1cccc(Oc2ccccc2)c1)C(=O)[C@@H]1[C@H](C(=O)O)[C@@H](C(=O)O)[C@H]1C(=O)N(C)Cc1cccc(Oc2ccccc2)c1	8 µM				

Second part, led by results:

IC50 [1]	Compound	Change [2]	Change [3]	Change [4]	Change [5]
10 µM	CN(Cc1ccc(OCc2ccccc2)cc1)C(=O)[C@@H]1[C@H](C(=O)O)[C@@H](C(=O)O)[C@H]1C(=O)N(C)Cc1ccc(OCc2ccccc2)cc1				
0.14 µM	CC(C)N(Cc1ccc(Oc2ccccc2)cc1)C(=O)[C@@H]1[C@H](C(=O)O)[C@@H](C(=O)O)[C@H]1C(=O)N(Cc1ccc(Oc2ccccc2)cc1)C(C)C				
